Screening results from PubChem.
ERAP1 inh = human ERAP1 aminopeptidase inhibitors, primary screen, biochemical, single point, plate reader; Endoplasmic reticulum aminopeptidase 1 (Homo sapiens), Q9NZ08; recombinant ERAP1, Leu-AMC fluorescence, 60 min; inhibition, % at 10.7 µM; actives 0.15% (n = 340,000);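 active means mean replicate inhibition of at least 30%, or all replicates individually reaching that 30% level; inactive means mean below 30% and not every replicate reaching it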;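 further: 0% = neutral control wells and 100% = L-leucinethiol positive control wells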
DENV2 CPE = inhibitors of DENV2 cytopathic effect, primary screen, cell-based, plate reader, single concentration; CPE inhibition, % at 9.99 µM; actives 1.7% (n = 350,000); AID 651640, 2012; DENV2-infected cells, cytopathic effect rescue; in the data active means CPE inhibition above about 20%, passing the limit was not always enough; inconclusive means no clear call, values can overlap the other calls; tested in BHK-21 cells;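 further: 0% = median of neutral control wells and 100% = median of positive control wells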
E-selectin induc = E-selectin induction in HUVECs, primary screen, imaging, HUVEC, immunofluorescence imaging, single point; actives 0.37% (n = 260,000); P16581; activation, % at 7.58 µM; AID 686992, 2013; normalized: neutral wells 0, TNF-alpha wells 100;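 active means mean E-selectin-positive cell signal at least 10% of the positive control, reached in at least 60% of replicates, without over 20% cell loss; inconclusive means no rule given, readout overlaps actives, possibly toxicity-flagged; inactive means the rest, including those meeting only one limit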
Target sequence (P16581 whole entry, looked up): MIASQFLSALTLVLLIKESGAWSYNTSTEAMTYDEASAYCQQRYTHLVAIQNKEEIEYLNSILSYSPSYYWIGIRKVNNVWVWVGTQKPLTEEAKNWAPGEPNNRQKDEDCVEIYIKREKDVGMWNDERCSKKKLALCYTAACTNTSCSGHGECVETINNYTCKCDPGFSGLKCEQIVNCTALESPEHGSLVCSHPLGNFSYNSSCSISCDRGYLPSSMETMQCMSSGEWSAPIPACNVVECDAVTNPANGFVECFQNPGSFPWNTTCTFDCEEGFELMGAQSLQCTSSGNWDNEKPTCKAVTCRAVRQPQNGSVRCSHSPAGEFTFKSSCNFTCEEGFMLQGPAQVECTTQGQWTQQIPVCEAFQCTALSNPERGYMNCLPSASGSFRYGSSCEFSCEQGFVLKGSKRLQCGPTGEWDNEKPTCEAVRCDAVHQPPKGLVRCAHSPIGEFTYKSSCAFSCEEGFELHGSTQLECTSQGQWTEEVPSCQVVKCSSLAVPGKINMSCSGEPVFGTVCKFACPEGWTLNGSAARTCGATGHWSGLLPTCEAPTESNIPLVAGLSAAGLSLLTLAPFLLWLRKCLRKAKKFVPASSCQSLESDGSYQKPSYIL
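System: HUVEC / Compound: single concentration / Signal: immunofluorescence imaging / Read-out: percent E-selectin-positive cells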
GSIS activator = GLuc luminescence reporter in INS-1E cells, primary screen for activators of glucose-dependent secretion of insulin; activation, % at 16.6 µM; actives 0.61% (n = 370,000); INS-1E GLuc reporter insulin secretion, 2-3 h;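 active means lowest replicate activation of at least 40%, so every replicate reaches that level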;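 further: 0% = median of neutral control wells and 100% = median of IBMX positive control wells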
CFTR F508del cor = F508del CFTR correction, initial screen, CFBE line, single point. CFBE cells, YFP halide quenching; stimulated with forskolin plus potentiator P3; % fluorescence drop versus neutral controls. activity (quench increase), % at 7.58 µM. actives 0.36% (n = 350,000);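 active means mean added fluorescence quench of at least 8% versus neutral control, with both replicates also reaching 8%; inconclusive means only one of the mean or replicate conditions met; inactive means mean below 8% and not both replicates reaching 8%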;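 further: cells transiently co-express mutant CFTR-F508del with the halide-sensitive YFP; corrector assay measuring rescue of mutant channel to the surface after 24 h compound exposure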
miR122 inh = miR-122 Renilla sensor signal increase in Huh7, primary screen, miR-122 inhibitor project, cell-based, single point, plate reader; actives 0.3% (n = 340,000); activation (reporter increase), % at 12.5 µM; Huh7 miR-122 Renilla luciferase sensor, 48 h; neutral wells = 0, positive control = 100; AID 602342, 2012;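 active means mean replicate activation score at least 90 and every replicate individually at or above 90; inconclusive means only one of the two criteria met; inactive means neither criterion met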;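 further: higher luciferase means less miR-122 activity so hits act as miR-122 inhibitors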
An asterisk follows results filed as active; ? = inconclusive; nt = not tested or not shown; ! = a repeat was not active; [ ] = dose if it differs, or a comment. In the library only some 2.6% were active in any assay of this set; here they are far more common.

SMILES	ERAP1 inh	DENV2 CPE	E-selectin induc	GSIS activator	CFTR F508del cor	miR122 inh
O=[N+]([O-])c1cccnc1Oc1ccc(C2SCCS2)cc1	nt	12	nt	1	1	nt
Brc1ccc2c(c1)C(C1=NCCN1)c1ccccc1CS2 (stereo unspecified)	-7	?	-1	1	11*	-6
CC1CCCN(C(=O)Cn2nnc(-c3ccc(F)cc3)n2)C1 (stereo unspecified)	0	0	0	-12	3	1
CCCOC(=O)Nc1ccc(S(=O)(=O)Nc2ncccn2)cc1	-3	-3	3	54*	1	4
COCC(=O)Nc1ccc2c(c1)[C@@H]1C[C@@H](CC(=O)NCc3cc(F)ccc3F)O[C@H](CO)[C@@H]1O2	nt	-11	0	5	-2	-6[16.7 µM]
CC1(c2nnnn2Cc2ccccc2)CCC(=O)N1CCOc1ccccc1 (stereo unspecified)	2	92*	0	-5	0	nt
C[C@@H]1CN([C@@H](C)CO)C(=O)c2cc(NC(=O)NC3CCCCC3)ccc2O[C@H]1CN(C)S(=O)(=O)c1ccc(Cl)cc1	-1	1	18	4	1	-9[16.7 µM]
COc1cccc(-c2ccc(-c3noc(-c4ccccc4F)n3)c(OC)n2)c1	nt	nt	nt	nt	nt	-2
COc1cccc(S(=O)(=O)Nc2ccc(C(O)(C(F)(F)F)C(F)(F)F)cc2)c1	-3	5	-1	-25	-1	129*
C[C@@H]1CN([C@@H](C)CO)C(=O)c2cc(NC(=O)Cn3cnnn3)ccc2O[C@@H]1CN(C)Cc1ccc(Cl)c(Cl)c1	-3	52*	nt	0	-4	-1[16.7 µM]
C[C@@H]1CN([C@@H](C)CO)S(=O)(=O)c2ccc(-c3ccccc3)cc2O[C@@H]1CN(C)C(=O)C1CC1	nt	nt	3	-12	-2	-4[16.7 µM]
O=C(NCCCn1ccnc1)c1cccc(S(=O)(=O)Nc2ccc(F)cc2)c1	3	3	0	-2	0	142*
COc1ccccc1/C=C/C=N/NC(=O)CCn1cnc2ccccc21	3	3	0	4	13*	nt
C[C@@H]1CCCCO[C@H](CN(C)C)[C@H](C)CN([C@@H](C)CO)C(=O)c2cc(NC(=O)C3CCCCC3)ccc2O1	nt	nt	0	1	-2	4[16.7 µM]
COc1ccc(-c2ccc(=O)n(CC(=O)Nc3nnc(C(C)C)s3)n2)cc1OC	nt	nt	0	nt	nt	2
CCOc1ccc(-c2nc(N)nc(C)c2-c2ccc(Cl)cc2)c(O)c1	3	-4	nt	-21	-2	1
CO[C@H]1CN(C)C(=O)c2ccc(NS(=O)(=O)c3ccccc3C)cc2OC[C@H](C)N(C)C[C@@H]1C	-1	1	1	10	1	nt
O=C(NC1CCC1)[C@H]1[C@H](CO)[C@H]2Cn3c(cccc3=O)[C@@H]1N2CC1CCCC1	3	36*	0	5	1	nt
O=C(C[C@@H]1CC[C@@H](NC(=O)Nc2ccccc2)[C@H](CO)O1)NCc1ccccn1	2	19	0	-3	-2	nt
CC(C)c1ccc(C(=O)Nc2nnc(S(=O)(=O)N3CCCCC3)s2)cc1	-2	4	45*	6	2	nt
N/C(=N/O)c1nc(N2CCCCC2)nc(N2CCCCC2)n1	nt	nt	nt	nt	nt	4
COc1ccc(C(=O)NCCc2cc3ccc(C)c(C)c3[nH]c2=O)cc1OC	3	1	nt	2	1	nt
COc1ccc(-c2cn(CC[C@@H]3CC[C@@H](NC(=O)Cc4ccccn4)[C@H](CO)O3)nn2)cc1	-2	-1	0	-11	-2	nt
COc1ccc(S(=O)(=O)N(C)C[C@@H]2OCCCC[C@@H](C)Oc3ccc(NS(=O)(=O)c4ccc(C)cc4)cc3C(=O)N([C@H](C)CO)C[C@@H]2C)cc1	-3	?	0	-4	3	1[16.7 µM]
COc1cc(C(=O)OCCCc2cc3ccccc3c(=O)o2)cc(OC)c1OC	0	?	1	-4	5	nt
SMILES	ERAP1 inh	DENV2 CPE	E-selectin induc	GSIS activator	CFTR F508del cor	miR122 inh
C[C@@H]1CN([C@H](C)CO)C(=O)c2cc(NC(=O)Nc3ccc(C(F)(F)F)cc3)ccc2O[C@@H]1CN(C)S(=O)(=O)c1ccc(F)cc1	-3	-3	1	-43	-1	44[16.7 µM]
C[C@H](CO)N1C[C@H](C)[C@@H](CN(C)C(=O)CC2CC2)Oc2cc(C#CC(C)(C)O)ccc2S1(=O)=O	3	2	0	44*	-2	2[16.7 µM]
COc1ccc(C#Cc2ccc([C@H]3[C@H]4CN(C(=O)c5ccncc5)CCCCN4[C@H]3CO)cc2)cc1	-2	1	0	-14	9.3*	12[16.7 µM]
CC1=Nc2cc(C(=O)NCC3CCCO3)ccc2Sc2ccc(Br)cc21 (stereo unspecified)	1	2	2	nt	13*	4
COc1cc(OC)cc(C(=O)Nc2ccc(N3CCN(C(=O)c4cccs4)CC3)cc2)c1	-4	53*	2	4	3	-4
C[C@H]1CN([C@@H](C)CO)S(=O)(=O)c2ccc(C#CC3CCCCC3)cc2O[C@H]1CN(C)Cc1cccnc1	0	8	0	-7	9.9*	-5[16.7 µM]
COc1ccc(-c2oc3ccc(-c4cc(OC)c(OC)c(OC)c4)cc3c2-c2ccc(OC)nc2)cc1	-2	80*	0	3	0	-1
Cc1ccccc1-c1ccc(C2[C@@H]3CN(C(=O)c4cnccn4)C[C@H]2N3)cc1 (stereo partly specified)	nt	29*!	0	-11	-1	nt
Cn1cnc(S(=O)(=O)N[C@H]2CC[C@@H](CC(=O)NCC3CC3)O[C@@H]2CO)c1	-2	-3	0	7	4	nt
C=CCNc1nc(NCc2ccco2)nc(OCC)n1	nt	nt	nt	58*	nt	-4
COCC(=O)N(C)C[C@@H]1Oc2ncc(C#Cc3cccnc3)cc2C(=O)N([C@H](C)CO)C[C@H]1C	0	-1	0	4	2	113*[16.7 µM]
O=C(C[C@H]1CC[C@@H]2[C@H](COC[C@H](O)CN2C(=O)c2ccccc2F)O1)NCc1ccc(Cl)c(Cl)c1	nt	0	0	-8	-4	-11[16.7 µM]
CC1=CC(=O)C(C(C)C)=C/C1=N/OS(=O)(=O)c1ccccc1	-5	-1	nt	nt	-10	-30
COC(=O)[C@H]1[C@H](CO)[C@H]2Cn3c(ccc(-c4ccccc4F)c3=O)[C@H]2N1CC1CCCC1	1	-15	0	-13	-1	7[16.7 µM]
O=C(C[C@H]1CC[C@@H]2[C@H](COC[C@H](O)CN2C(=O)c2ccncc2)O1)NCc1ccc(-c2ccccc2)cc1	-3	20*	0	7	2	39[16.7 µM]
C[C@H](CO)N1C[C@H](C)[C@H](CN(C)C(=O)Nc2ccc(F)cc2)Oc2ccc(NC(=O)CCC(F)(F)F)cc2CC1=O	-1	25*	0	-4	-1	-5[16.7 µM]
CCC(=O)N1CC2(CCN(Cc3ccc(Cl)cc3)CC2)c2c([nH]c3cc(OC)ccc23)[C@H]1CO	nt	-33	0	-7	9.8*	nt
C[C@@H]1CN([C@H](C)CO)C(=O)c2cc(NS(=O)(=O)c3ccc(Cl)cc3)ccc2O[C@@H](C)CCCCO[C@@H]1CN(C)C(=O)CCCN(C)C	-5	22*	0	1	0	-2[16.7 µM]
